Source: ChEMBL document CHEMBL3608288, “Novel Chalcone-Thiazole Hybrids as Potent Inhibitors of Drug Resistant Staphylococcus aureus” (ACS Med Chem Lett, 2015)
In brackets after ≈: the same amount, converted by molar mass. Activity calls are given as the source filed them. The calls are words filed in the database; no cut-off is given here.

How the values were obtained:
Escherichia coli = experiment: Antibacterial activity against Escherichia coli ATCC 9637 after 16 hrs by microtiter broth dilution method; format: functional; conditions: W
Pseudomonas aeruginosa = experiment: Antibacterial activity against Pseudomonas aeruginosa ATCC BAA-427 after 16 hrs by microtiter broth dilution method; format: functional
Staphylococcus aureus [1] = experiment: Antibacterial activity against Staphylococcus aureus ATCC 25923 after 16 hrs by microtiter broth dilution method; format: functional
Staphylococcus aureus [2] = experiment: Antibacterial activity against methicillin-resistant Staphylococcus aureus ATCC 700699 after 16 hrs by microtiter broth dilution method; format: functional
Staphylococcus aureus [3] = experiment: Antibacterial activity against […] Staphylococcus aureus ATCC 29213 after 16 hrs by microtiter broth dilution method; format: functional
Staphylococcus aureus [4] = experiment: Antibacterial activity against methicillin/gentamicin-resistant Staphylococcus aureus ATCC 33592 after 16 hrs by microtiter broth dilution method; format: functional
Klebsiella pneumoniae = experiment: Antibacterial activity against Klebsiella pneumoniae ATCC 27736 after 16 hrs by microtiter broth dilution method; format: functional
Cryptococcus neoformans = experiment: Antifungal activity against Cryptococcus neoformans after 16 hrs by microtiter broth dilution method; format: functional
Sporothrix schenckii = experiment: Antifungal activity against Sporothrix schenckii after 16 hrs by microtiter broth dilution method; format: functional
[5] = test system: Trichophyton mentagrophytes; experiment: Antifungal activity against Trichophyton mentagrophytes after 16 hrs by microtiter broth dilution method; format: functional
Aspergillus fumigatus = experiment: Antifungal activity against Aspergillus fumigatus after 16 hrs by microtiter broth dilution method; format: functional
Candida albicans = experiment: Antifungal activity against Candida albicans after 16 hrs by microtiter broth dilution method; format: functional
Candida parapsilosis = experiment: Antifungal activity against Candida parapsilosis ATCC 22019 after 16 hrs by microtiter broth dilution method; format: functional
[6] = Hemolytic activity in human RBC at 100 ug/ml after 1 hr; conditions: erythrocyte
Staphylococcus aureus [7] = experiment: Antibacterial activity against […] Staphylococcus aureus ATCC 29213 assessed as reduction in log10CFU at 1x MIC and 10x MIC measured at 24 hrs relative to control; format: functional
Method in brief: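 Aliquots were taken at regular time points and plated for CFU counts. Reduction in log10 CFU was taken against a no-drug control.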

L929 [8] = experiment: Cytotoxicity against mouse L929 cells assessed as cell viability at <= MIC by MTT assay; format: cell-based
Method in brief: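 Mouse fibroblast L929 cells were exposed to the compound. Viability was read by MTT conversion to blue formazan, measured at 550 nm.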

L929 [9] = experiment: Cytotoxicity against mouse L929 cells assessed as induction of morphological changes at 1 x MIC after 24 hrs by Giemsa staining-based phase contrast microscopic analysis; format: cell-based; conditions: l929, 24 h
Method in brief: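 L929 fibroblasts were incubated with the compound for 24 h, then Giemsa-stained. Morphology was compared with untreated control cells under phase contrast microscopy for appearance, transparency and attachment to the well surface.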

[10] = Lodderomyces parapsilosis, ATCC 22019, 16 h

Molecule | MIC (Escherichia coli) | MIC (Pseudomonas aeruginosa; ATCC BAA-427, 16 h) | MIC (Staphylococcus aureus [1]; ATCC 25923, 16 h) | MIC (Staphylococcus aureus [2]; ATCC 700699, 16 h) | MIC (Staphylococcus aureus [3]; ATCC 29213, 16 h) | MIC (Staphylococcus aureus [4]; ATCC 33592, 16 h) | MIC (Klebsiella pneumoniae; ATCC 27736, 16 h) | MIC (Cryptococcus neoformans) | MIC (Sporothrix schenckii) | MIC [5] | MIC (Aspergillus fumigatus) | MIC (Candida albicans) | MIC (Candida parapsilosis; [10]) | Activity [6] | also measured
C[C@@H]1[C@H](O)[C@@H](C)/C=C/C=C/C=C/C=C/C=C/C=C/C=C/[C@H](O[C@@H]2O[C@H](C)[C@@H](O)[C@H](N)[C@@H]2O)C[C@@H]2O[C@](O)(C[C@@H](O)C[C@@H](O)[C@H](O)CC[C@@H](O)C[C@@H](O)CC(=O)O[C@H]1C)C[C@H](O)[C@H]2C(=O)O [AMPHOTERICIN B] | > 54.1 µM | > 54.1 µM | > 54.1 µM | > 54.1 µM | > 54.1 µM | > 54.1 µM | > 54.1 µM | 0.1 µM (≈ 0.0924 µg/mL) | 0.3 µM (≈ 0.277 µg/mL) | 0.3 µM (≈ 0.277 µg/mL) | 0.5 µM (≈ 0.462 µg/mL) |  |  |  | 
CCOC(=O)c1csc(/N=C/c2cc(/C=C/C(=O)c3ccc(C)cc3)cc(C(C)C)c2O)n1 | > 108 µM | > 108 µM | 27 µM (≈ 12.5 µg/mL) | 13.5 µM (≈ 6.24 µg/mL) | 13.5 µM (≈ 6.24 µg/mL) | 13.5 µM (≈ 6.24 µg/mL) | > 108 µM | > 108 µM | > 108 µM | > 108 µM | > 108 µM | > 108 µM | > 108 µM | Non-toxic | 
COc1ccc(C(=O)/C=C/c2cc(/C=N/c3nc(-c4ccc(OC)cc4)cs3)c(O)c(C(C)(C)C)c2)cc1 | > 94.9 µM | > 94.9 µM | 11.9 µM (≈ 6.27 µg/mL) | 11.9 µM (≈ 6.27 µg/mL) | 11.9 µM (≈ 6.27 µg/mL) | 3 µM (≈ 1.58 µg/mL) | > 94.9 µM | > 94.9 µM | > 94.9 µM | > 94.9 µM | > 94.9 µM | > 94.9 µM | > 94.9 µM | Non-toxic | 
COc1ccc(C(=O)/C=C/c2cc(/C=N/c3nc(-c4ccc(OC)c(OC)c4)cs3)c(O)c(C(C)(C)C)c2)cc1 | > 89.8 µM | > 89.8 µM | 11.2 µM (≈ 6.23 µg/mL) | 11.2 µM (≈ 6.23 µg/mL) | 11.2 µM (≈ 6.23 µg/mL) | 5.6 µM (≈ 3.12 µg/mL) | > 89.8 µM | > 89.8 µM | > 89.8 µM | > 89.8 µM | > 89.8 µM | > 89.8 µM | > 89.8 µM | Non-toxic | 
CN[C@H](CC(C)C)C(=O)N[C@H]1C(=O)N[C@@H](CC(N)=O)C(=O)N[C@H]2C(=O)N[C@H]3C(=O)N[C@H](C(=O)N[C@H](C(=O)O)c4cc(O)cc(O)c4-c4cc3ccc4O)[C@H](O)c3ccc(c(Cl)c3)Oc3cc2cc(c3O[C@@H]2O[C@H](CO)[C@@H](O)[C@H](O)[C@H]2O[C@H]2C[C@](C)(N)[C@H](O)[C@H](C)O2)Oc2ccc(cc2Cl)[C@H]1O [VANCOMYCIN] | > 157 µM | > 157 µM | 2.4 µM (≈ 3.48 µg/mL) | 9.8 µM (≈ 14.2 µg/mL) | 1.2 µM (≈ 1.74 µg/mL) | 2.4 µM (≈ 3.48 µg/mL) | > 157 µM | 157 µM (≈ 227 µg/mL) | 157 µM (≈ 227 µg/mL) | 157 µM (≈ 227 µg/mL) | 157 µM (≈ 227 µg/mL) | > 157 µM | 157 µM (≈ 227 µg/mL) |  | 
CCOC(=O)c1csc(/N=C/c2cc(/C=C/C(=O)c3ccc(OC)cc3)cc(C(C)(C)C)c2O)n1 | > 102 µM | > 102 µM | 12.7 µM (≈ 6.26 µg/mL) | 12.7 µM (≈ 6.26 µg/mL) | 12.7 µM (≈ 6.26 µg/mL) | 3.2 µM (≈ 1.58 µg/mL) | > 102 µM | > 102 µM | > 102 µM | > 102 µM | > 102 µM | > 102 µM | > 102 µM | Non-toxic | 
C[C@H]1COc2c(N3CCN(C)CC3)c(F)cc3c(=O)c(C(=O)O)cn1c23 |  |  |  |  |  |  |  |  |  |  |  |  |  |  | Activity (Staphylococcus aureus [7]): Active
COc1ccc(-c2csc(/N=C/c3cc(/C=C/C(=O)c4cccs4)cc(C(C)(C)C)c3O)n2)cc1OC | > 93.9 µM | > 93.9 µM | 23.5 µM (≈ 12.5 µg/mL) | 11.7 µM (≈ 6.23 µg/mL) | 11.7 µM (≈ 6.23 µg/mL) | 11.7 µM (≈ 6.23 µg/mL) | > 93.9 µM | > 93.9 µM | > 93.9 µM | > 93.9 µM | > 93.9 µM | > 93.9 µM | > 93.9 µM | Non-toxic | 
GENTAMICIN | 6.5 µM |  |  |  |  |  |  | 105 µM | 105 µM | 105 µM | 105 µM | > 105 µM |  |  | MIC (Pseudomonas aeruginosa): 1.6 µM; MIC (Staphylococcus aureus [1]): 1.6 µM; MIC (Staphylococcus aureus [2]): 105 µM; MIC (Staphylococcus aureus [3]): 3.3 µM; MIC (Staphylococcus aureus [4]): 105 µM; MIC (Klebsiella pneumoniae): 3.3 µM; MIC (Candida parapsilosis): 105 µM
CCOC(=O)c1csc(/N=C/c2cc(/C=C/C(=O)c3ccco3)cc(C(C)(C)C)c2O)n1 | > 110 µM | > 110 µM | 13.8 µM (≈ 6.24 µg/mL) | 13.8 µM (≈ 6.24 µg/mL) | 13.8 µM (≈ 6.24 µg/mL) | 13.8 µM (≈ 6.24 µg/mL) | > 110 µM | > 110 µM | > 110 µM | > 110 µM | > 110 µM | > 110 µM | > 110 µM | Non-toxic | 
CCCc1cc(/C=C/C(=O)c2ccco2)cc(/C=N/c2nc(C(=O)OCC)cs2)c1O | > 102 µM | > 102 µM | 51.2 µM (≈ 22.5 µg/mL) | 51.2 µM (≈ 22.5 µg/mL) | 51.2 µM (≈ 22.5 µg/mL) | 51.2 µM (≈ 22.5 µg/mL) | > 102 µM | > 102 µM | > 102 µM | > 102 µM | > 102 µM | > 102 µM | > 102 µM | Non-toxic | 
COc1ccc(-c2csc(/N=C/c3cc(/C=C/C(=O)c4ccc(C)cc4)cc(C(C)(C)C)c3O)n2)cc1 | > 97.9 µM | > 97.9 µM | 12.2 µM (≈ 6.23 µg/mL) | 12.2 µM (≈ 6.23 µg/mL) | 12.2 µM (≈ 6.23 µg/mL) | 12.2 µM (≈ 6.23 µg/mL) | > 97.9 µM | > 97.9 µM | > 97.9 µM | > 97.9 µM | > 97.9 µM | > 97.9 µM | > 97.9 µM | Non-toxic | 
OC(Cn1cncn1)(Cn1cncn1)c1ccc(F)cc1F [FLUCONAZOLE] | > 34.5 µM | > 34.5 µM | > 34.5 µM | > 34.5 µM | > 34.5 µM | > 34.5 µM | > 34.5 µM | 1.4 µM (≈ 0.429 µg/mL) | 1.4 µM (≈ 0.429 µg/mL) | 22.1 µM (≈ 6.77 µg/mL) | 22.1 µM (≈ 6.77 µg/mL) | 0.7 µM (≈ 0.214 µg/mL) | 1.4 µM (≈ 0.429 µg/mL) |  | 
CCn1cc(C(=O)O)c(=O)c2cc(F)c(N3CCNCC3)cc21 [NORFLOXACIN] |  | 1 µM (≈ 0.319 µg/mL) | 0.5 µM (≈ 0.16 µg/mL) | 33.6 µM (≈ 10.7 µg/mL) | 1 µM (≈ 0.319 µg/mL) | 0.5 µM (≈ 0.16 µg/mL) | 0.1 µM (≈ 0.0319 µg/mL) | 33.6 µM (≈ 10.7 µg/mL) | 33.6 µM (≈ 10.7 µg/mL) | 33.6 µM (≈ 10.7 µg/mL) | 33.6 µM (≈ 10.7 µg/mL) | > 33.6 µM | 33.6 µM (≈ 10.7 µg/mL) |  | 
CCOC(=O)c1csc(/N=C/c2cc(/C=C/C(=O)c3cccs3)cc(C(C)(C)C)c2O)n1 | > 107 µM | > 107 µM | 13.3 µM (≈ 6.23 µg/mL) | 13.3 µM (≈ 6.23 µg/mL) | 6.7 µM (≈ 3.14 µg/mL) | 3.3 µM (≈ 1.55 µg/mL) | > 107 µM | > 107 µM | > 107 µM | > 107 µM | > 107 µM | > 107 µM | > 107 µM | Non-toxic | 
CCOC(=O)c1csc(/N=C/c2cc(/C=C/C(=O)c3ccc(OC)cc3)cc(C(C)C)c2O)n1 | > 104 µM | > 104 µM | 26.1 µM (≈ 12.5 µg/mL) | 26.1 µM (≈ 12.5 µg/mL) | 26.1 µM (≈ 12.5 µg/mL) | 26.1 µM (≈ 12.5 µg/mL) | > 104 µM | > 104 µM | > 104 µM | > 104 µM | > 104 µM | > 104 µM | > 104 µM | Non-toxic | 
CCOC(=O)c1csc(/N=C/c2cc(/C=C/C(=O)c3cccs3)cc(C(C)C)c2O)n1 | > 110 µM | > 110 µM | 27.5 µM (≈ 12.5 µg/mL) | 27.5 µM (≈ 12.5 µg/mL) | 27.5 µM (≈ 12.5 µg/mL) | 13.7 µM (≈ 6.23 µg/mL) | > 110 µM | > 110 µM | > 110 µM | > 110 µM | > 110 µM | > 110 µM | > 110 µM | Non-toxic | 
CCOC(=O)c1csc(/N=C/c2cc(/C=C/C(=O)c3ccc(C)cc3)cc(C(C)(C)C)c2O)n1 | > 105 µM | > 105 µM | 6.5 µM (≈ 3.1 µg/mL) | 13.1 µM (≈ 6.24 µg/mL) | 6.5 µM (≈ 3.1 µg/mL) | 3.3 µM (≈ 1.57 µg/mL) | > 105 µM | > 105 µM | > 105 µM | > 105 µM | > 105 µM | > 105 µM | > 105 µM | Non-toxic | Activity (L929 [8]): Non-toxic; Activity (L929 [9]): Non-toxic
